From ChEMBL document CHEMBL2390862, “Enmein-type diterpenoid analogs from natural kaurene-type oridonin: Synthesis and their antitumor biological evaluation” (Eur J Med Chem, 2013)

Legend:
Format in all cases: functional, cell-based
[1] = Cytotoxicity against human CaEs17 cells after 72 hrs by MTT assay; details: CaEs17, 72 h
In short: (§1)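 K562, CaEs-17, Bel-7402 and MGC-803 cells in log phase seeded at 5 × 10⁴ cells/mL, incubated with or without test compounds at 37 °C, 5% CO₂; after 72 h MTT (5 mg/mL stock) added for 4 h, formazan dissolved in DMSO, OD read at 490 nm. Negative reference 0.1% DMSO, Taxol positive control. IC50 as mean ± S.D. of three independent experiments.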

K562 = test: Cytotoxicity against human K562 cells after 72 hrs by MTT assay; details: K562, 72 h; in short: as §1
MGC-803 = test: Cytotoxicity against human MGC803 cells after 72 hrs by MTT assay; details: MGC-803, 72 h; in short: as §1
Bel-7402 = test: Cytotoxicity against human Bel7402 cells after 72 hrs by MTT assay; details: Bel-7402, 72 h; in short: as §1

SMILES	IC50 [1] [nM]	IC50 (K562) [nM]	IC50 (MGC-803) [nM]	IC50 (Bel-7402) [nM]
C=C1C(=O)[C@@]23C(=O)O[C@H]4CCC(C)(C)[C@H]5[C@H](O)OC[C@@]45[C@@H]2CC[C@@H]1[C@H]3OC(=O)c1ccccc1	540	210	930	1420
CC(=O)O[C@H]1C(=O)[C@@]2(C)[C@H]([C@H](OC(=O)c3ccccc3)[C@]3(O)C[C@H](OC(=O)[C@H](O)[C@@H](NC(=O)c4ccccc4)c4ccccc4)C(C)=C1C3(C)C)[C@]1(OC(C)=O)CO[C@@H]1C[C@@H]2O [PACLITAXEL]	430			
C=C1C(=O)[C@@]23C(=O)O[C@H]4CCC(C)(C)[C@H]5[C@H](O)OC[C@@]45[C@@H]2CC[C@@H]1[C@H]3O			14200	
C=C1C(=O)[C@@]23C(=O)O[C@H]4CCC(C)(C)[C@H]5[C@H](O)OC[C@@]45[C@@H]2CC[C@@H]1[C@H]3OC(=O)c1ccccc1Cl	600	220	800	850
C=C1C(=O)[C@@]23C(=O)O[C@H]4CCC(C)(C)[C@H]5[C@H](O)OC[C@@]45[C@@H]2CC[C@@H]1[C@H]3OC(=O)c1ccc(OC)cc1	2710	690	3330	1790
C=C1C(=O)[C@@]23C(=O)O[C@H]4CCC(C)(C)[C@H]5[C@H](O)OC[C@@]45[C@@H]2CC[C@@H]1[C@H]3OC(=O)c1ccc(C)cc1	450	140	610	1010
